KCNK3 inh – human KCNK3 channel inhibition, primary screen; CHO-KCNK3 thallium flux, FluxOR fluorescence; active compounds read low; B-score at 10 µM; O14649; actives 0.84% (n = 340,000);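 active = B-score under library mean minus 4 SD, starting fluorescence ratio at most library mean plus 5 SD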;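 also: more negative B-score means stronger inhibition of thallium flux through KCNK3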
KCNQ1 act – potentiates or activates the human KCNQ1 potassium channel. P51787. CHO-K1 KCNQ1, thallium flux FluxOR fluorescence; active compounds read high. B-score at 10 µM. actives 0.35% (n = 310,000);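 active = fluorescence ratio B-score, a plate-corrected score, at least three library SD, with initial intensity B-score within 5 SD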
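Test system: CHO-K1 cells stably expressing KCNQ1 / Medium: assay buffer / Also added: depolarizing K+/Tl+ stimulus, K2SO4 and Tl2SO4 each 12.5 mM in 5x stock / Incubation: 90 min dye loading and 20 min compound exposure, both at room temperature / Signal: thallium influx via FluxOR fluorescence, kinetic imaging / Evaluation: B score of baseline-normalized fluorescence ratio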
hERG protect – hERG (human) protection from proarrhythmic block | CHO-hERG, FluxOR thallium flux, dofetilide IC70 present | Q12809 | actives 0.51% (n = 310,000) | AID 1511 | activation (rescue from dofetilide block), less the hit threshold, % at 10 µM;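 active = activation above the mean of controls blocked by dofetilide plus 5 SD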;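 also: thallium influx through hERG after potassium depolarization seen as dye fluorescence rise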
KCNK9 block – human KCNK9 channel inhibition | Q9NPC2 | HEK293 KCNK9, FluxOR thallium flux fluorescence; active compounds read low | B-score at 10 µM | actives 1.2% (n = 310,000) | AID 488922;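 active = ratio B-score over 3 SD below the library mean, with starting fluorescence within 5 SD of its mean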;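 also: negative B-score means less thallium flux so channel inhibition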
KCNQ1 block – blocks the human KCNQ1 potassium channel; P51787; CHO-K1 KCNQ1, FluxOR thallium flux fluorescence; active compounds read high; B-score at 10 µM; actives 1.3% (n = 310,000);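 active = compounds whose thallium flux B-score, printed positive for inhibition, exceeds three library SD while starting fluorescence stays within three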;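 also: channel opened by potassium depolarization with thallium stimulus after 20 min compound exposure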
KCNK9 inh conf – confirmation of human KCNK9 potassium channel inhibitors; shares compounds with KCNK9 block; HEK293 KCNK9 cells, FluxOR thallium flux fluorescence; inhibition, % at 10 µM; actives 43% (n = 4,900);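 active = thallium signal inhibited by more than 5 SD of the compound-free buffer control wells, on both duplicate plates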;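 also: 0% = assay buffer control wells without compound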
Kir21 sel – tests whether KCNK9 modulators also affect mouse Kir2.1. shares compounds with KCNK9 block. inhibition, % at 10 µM. Kir2.1 cells, FluxOR thallium flux fluorescence. AID 492993. actives 4% (n = 4,900);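 active = thallium signal drop more than 5 SD beyond the mean of the no-compound control wells, seen in both duplicate plates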;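 also: signal is fluorescence rise after thallium addition divided by baseline fluorescence; plate controls were assay buffer only for no effect and full block by chlorpromazine control for full effect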
Target sequence (P35561 whole entry, looked up): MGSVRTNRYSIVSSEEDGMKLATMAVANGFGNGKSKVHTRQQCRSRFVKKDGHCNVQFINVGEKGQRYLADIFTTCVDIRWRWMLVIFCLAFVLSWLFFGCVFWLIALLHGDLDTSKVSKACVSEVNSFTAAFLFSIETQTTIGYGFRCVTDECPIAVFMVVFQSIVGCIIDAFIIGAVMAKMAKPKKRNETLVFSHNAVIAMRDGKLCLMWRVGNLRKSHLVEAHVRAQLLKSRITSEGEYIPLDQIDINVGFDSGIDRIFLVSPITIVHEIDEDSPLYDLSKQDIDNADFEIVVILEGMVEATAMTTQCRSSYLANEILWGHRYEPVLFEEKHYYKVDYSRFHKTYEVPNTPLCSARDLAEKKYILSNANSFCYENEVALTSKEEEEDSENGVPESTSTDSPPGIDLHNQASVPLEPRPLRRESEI
KCNK9 uninduced – second check of KCNK9 modulator effects in non-induced HEK293 cells; shares compounds with KCNK9 block; FluxOR thallium flux; inhibition, % at 10 µM; actives 40% (n = 4,900); AID 492997;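 active = thallium signal drop beyond 5 SD of the untreated control mean, on both duplicate plates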;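 also: plate controls were buffer only IC0 wells for no effect and SID17386958 at its maximal inhibitory level for full effect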
Starred values were filed as active, the others as inactive; i = inactive; . = not tested or not shown. An excerpt weighted towards active compounds, which were near 3.1% of everything screened.

SMILES	KCNK3 inh	KCNQ1 act	hERG protect	KCNK9 block	KCNQ1 block	KCNK9 inh conf	Kir21 sel	KCNK9 uninduced
Cc1ccccc1-n1ncc2c(SCC(=O)N3c4ccccc4CC3C)ncnc21 (stereo not drawn)	i	i	-6.8	i	i	i	i	i
Cc1ccc(CN2CCCN(Cc3c(C)cc(C)cc3C)S2(=O)=O)cc1	i	i	-3.6	i	i	i	i	i
Cc1ccc(OCC(=O)c2ccc3c(c2)CCCC3)cc1C	i	i	-3.5	i	i	i	i	i
COc1cccc(C(=O)Nc2ccc3[nH]ncc3c2)c1	i	i	-3.4	i	i	.	.	.
O=C(CSc1nc2ccccc2n1Cc1ccccc1)N/N=C/c1ccco1	i	i	-14.9	i	i	.	.	.
O=C1c2ccccc2C2(c3ccccc3)NCCCN12 (stereo not drawn)	i	i	-16.4	i	i	.	.	.
CC1(C)Cc2c(cnn2-c2ccccc2)C(=O)/C1=N\NC(=O)c1ccccc1O	i	i	-5.3	i	i	.	.	.
CCCCCN(C(=O)CCC(=O)OCC(=O)N1C(C)CCCC1C)c1c(N)n(CCCC)c(=O)[nH]c1=O (stereo not drawn)	i	i	-10.2	i	i	.	.	.
Cc1ccc(NC2CCCN(C(=O)C3CCCCC3)C2)cc1C (stereo not drawn)	i	i	-4.8	i	i	i	i	i
CCn1cc(Br)c(C(=O)Nc2ccc(Cl)c(Cl)c2)n1	i	i	-1.9	i	i	.	.	.
CCNCC(=O)N1c2ccccc2CCc2ccc(NC(=O)OC(C)C)cc21	i	i	-9.0	-12.9*	i	65.5%*	i	i
CCC(C(=O)OCC(=O)Nc1c(Cl)cccc1Cl)c1ccccc1 (stereo not drawn)	i	i	-5.9	i	i	.	.	.
CN1CCN(C(=O)c2ccc(Cl)c(S(=O)(=O)N3CCCCCC3)c2)CC1	i	i	-16.9	i	i	.	.	.
Cc1nc(S/C(=C/c2ccc(-c3cc(Cl)ccc3C)o2)C(=O)O)n[nH]1	i	i	-10.5	i	8*	i	i	35.5%*
O=C(COC(=O)c1ccc(Sc2ccccc2)c([N+](=O)[O-])c1)NC1CCCc2ccccc21 (stereo not drawn)	i	i	-12.3	i	i	.	.	.
Cc1ccc(Nc2cc(C)nc(NCc3ccccc3)n2)cc1	i	i	-30.6	i	i	.	.	.
O=C(Nc1ccc(C(F)(F)F)cc1Cl)c1ccc(Cn2cc(Br)cn2)o1	i	i	-1.7	-12.3*	i	37.0%*	i	45.5%*
COc1ccccc1CNC(=O)c1cc(-c2ccccc2)nn1CC1CC(c2cccc([N+](=O)[O-])c2)=NO1 (stereo not drawn)	i	i	-8.2	-8.65*	i	44.5%*	i	30.0%*
COc1ccc(-c2cc(C(F)(F)F)n3nc(C(=O)N4CCCCC4)cc3n2)cc1	i	i	-3.9	i	i	.	.	.
Cc1nc(SCc2ccc(C(=O)O)cc2)c2c(C)c(C)sc2n1	i	i	-10.1	i	i	i	i	i
CN(c1ccc([N+](=O)[O-])cc1/C=N/NC(=O)COc1ccccc1)C1CCCCC1	i	i	-8.4	i	i	.	.	.
O=C(O)CN1C(=O)/C(=C\c2cccc(OCc3ccc(Cl)cc3Cl)c2)SC1=S	i	i	-1.5	i	i	i	i	i
O=C1CSC(c2ccc3c(c2)OCO3)N1c1ccc(Oc2ccccc2)cc1 (stereo not drawn)	i	i	-10.3	-13.7*	i	50.0%*	i	i
CCOc1ccc(CCNC(=O)CSc2nnnn2C)cc1OCC	i	i	-8.0	-13.4*	i	i	i	i
CC(=O)c1cccc(NC(=O)COC(=O)c2ccccc2C)c1	i	i	-5.0	i	i	.	.	.
SMILES	KCNK3 inh	KCNQ1 act	hERG protect	KCNK9 block	KCNQ1 block	KCNK9 inh conf	Kir21 sel	KCNK9 uninduced
COc1ccc(CNc2oc(COc3ccccc3Cl)nc2C#N)cc1	i	i	-1.6	i	i	.	.	.
O=C(CSc1nc(-c2ccccc2)ns1)NCC1CCCO1 (stereo not drawn)	i	i	-8.8	i	i	.	.	.
Cc1ccccc1C(=O)Nc1sc(C)c(C)c1C(=O)c1ccccc1	i	i	-20.0	i	8*	i	i	i
[O-]/C(=C(\C(=S)NCc1ccccc1)[n+]1ccccc1)c1ccc(Cl)cc1	i	i	-4.2	i	i	.	.	.
COc1ccc(CCN(C)C(=O)CSc2nc3ccccc3c(=O)n2CC2CCCO2)cc1OC (stereo not drawn)	i	.	.	.	.	.	.	.
CS(=O)(=O)c1ccc2nc(NC(=O)CN3C(=O)NC4(CCCC4)C3=O)sc2c1	i	i	-6.9	i	i	.	.	.
COc1ccc(C(=O)Nc2cccc(-c3nnc(-c4ccco4)o3)c2)cc1	i	i	-26.7	i	i	.	.	.
COc1ccc(S(=O)(=O)N2CCN(CCOc3ccc(Br)cc3)CC2)cc1OC	i	.	.	.	.	.	.	.
Cc1ccc(CNC(=O)CN2C(=O)NC3(CC(C)CC(C)(C)C3)C2=O)cc1 (stereo not drawn)	i	.	.	.	.	.	.	.
O=[N+]([O-])c1ccc(CSc2ccc(S(=O)(=O)N3CCCC3)cn2)cc1	i	.	.	.	.	.	.	.
CCN(CC)S(=O)(=O)c1ccc(N2CCN(C)CC2)c(NC(=O)CN2C(=O)NC3(CCCCC3)C2=O)c1	i	.	.	.	.	.	.	.
COc1ccc(-c2csc(NC(=S)NC(=O)c3ccc(S(=O)(=O)N(C)C)cc3)n2)cc1OC	i	i	-7.9	i	i	.	.	.
COc1cc(OCc2ccccc2)c(C(=O)/C=C/c2ccc3c(c2)OCO3)c(OC)c1OC	i	i	-6.3	-8.86*	i	i	i	35.0%*
CCn1c(=NC(=O)CSC(C)=O)sc2ccccc21	i	i	-0.7	i	i	.	.	.
Cc1cc(Cl)ccc1C(=O)C1CCCN(C(=O)c2cnn(C(C)C)c2)C1 (stereo not drawn)	i	i	-5.2	i	i	i	i	i

Bioassay records from PubChem.
